Columns and labels:
Homo sapiens [1] = species on record: Homo sapiens; test: Lymphocyte Proliferation Stimulatory effect on human umbilical cord blood at 10 ng/mL and measured for [3H]TdR (tritium-thymidine) uptake (percent of control); type: functional
Method in brief: (§1)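 Mononuclear cells were isolated from human peripheral blood or umbilical cord blood and plated at 1 × 10^5 cells/well in RPMI 1640 with 10% autologous plasma, with compound. After 4 days of incubation, a 6 h [3H]TdR pulse was given and uptake was counted by scintillation. Run in triplicate.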

Mus musculus [2] = species on record: Mus musculus; test: Lymphocyte Proliferation Stimulatory effect on Allogenic MLR at 1 ng/tritium-thymidine) uptake (percent of control); type: functional
Method in brief: (§2)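 Responders were BALB/c spleen cells and stimulators were C57BL/6 spleen cells pretreated with MMC (50 μg/mL, 30 min). Both were plated at 1 × 10^5 cells in 10% FCS RPMI 1640, with compounds added at plating. Culture was at 37 °C in 5% CO2 for 2–3 days, then a 6 h [3H]TdR pulse with scintillation counting. Run in triplicate.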

Mus musculus [3] = species on record: Mus musculus; test: Lymphocyte Proliferation Stimulatory effect on Allogenic MLR at 100 ng/mL and measured for [3H]-TdR (tritium-thymidine) uptake (percent of control); type: functional; method in brief: as §2
Homo sapiens [4] = species on record: Homo sapiens; test: Lymphocyte Proliferation Stimulatory effect on human umbilical cord blood at 1 ng/mL and measured for [3H]TdR (tritium-thymidine) uptake (percent of control); type: functional; method in brief: as §1
Homo sapiens [5] = species on record: Homo sapiens; test: Lymphocyte Proliferation Stimulatory effect on human umbilical cord blood at 100 ng/mL and measured for [3H]TdR (tritium-thymidine) uptake (percent of control); type: functional; method in brief: as §1
Homo sapiens [6] = species on record: Homo sapiens; test: Lymphocyte Proliferation Stimulatory effect on human peripheral blood at 1 ng/mL and measured for [3H]TdR (tritium-thymidine) uptake (percent of control); type: functional; method in brief: as §1
B16 [7] = test: Tumor Growth Inhibitory effect (TGIR) on mice subcutaneously inoculated with B16 cells (chemotherapeutic agent, mitomycin C (MMC)); type: functional, Mus musculus; set-up: concentration or dose not given beside the values
Method in brief: (§3)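 Groups of six female BDF1 mice received B16 melanoma (1 × 10^6 cells/mouse) s.c. on day 0. AGL analogues were given i.v. at 100 μg/kg on days 1, 5 and 9, and MMC at 5 mg/kg i.p. on day 1; controls were untreated. Tumor volume (length × width × height/2, by callipers) was read on days 8, 12, 16 and 20. TGIR = [1 − mean test volume/mean control volume] × 100, and the maximum value is reported.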

Mus musculus [8] = species on record: Mus musculus; test: Lymphocyte Proliferation Stimulatory effect on Allogenic MLR at 10 ng/mL and measured for [3H]TdR (tritium-thymidine) uptake (percent of control); type: functional; method in brief: as §2
Homo sapiens [9] = species on record: Homo sapiens; test: Lymphocyte Proliferation Stimulatory effect on human peripheral blood at 100 ng/mL and measured for [3H]TdR (tritium-thymidine) uptake (percent of control); type: functional; method in brief: as §1
B16 [10] = test: Tumor Growth Inhibitory effect (TGIR) on mice subcutaneously inoculated with B16 cells (compound alone (single)); type: functional, Mus musculus; set-up: concentration or dose not given beside the values; method in brief: as §3
Mus musculus [11] = species on record: Mus musculus; test: Lymphocyte Proliferation Stimulatory effect on Allogenic MLR at 0.1 ng/mL and measured for [3H]TdR (tritium-thymidine) uptake (percent of control); type: functional; method in brief: as §2
B16 [12] = test: Tumor Growth Inhibitory effect (TGIR) on mice subcutaneously inoculated with B16 cells (compound plus MMC); type: functional, Mus musculus; set-up: concentration or dose not given beside the values; method in brief: as §3
Homo sapiens [13] = species on record: Homo sapiens; test: Lymphocyte Proliferation Stimulatory effect on human peripheral blood at 10 ng/mL and measured for [3H]TdR (tritium-thymidine) uptake (percent of control); type: functional; method in brief: as §1

CCCCCCCCCCCCCCCCCCCCCCCCCC(=O)N[C@@H](CO[C@H]1O[C@H](CO)[C@H](O)[C@H](O)[C@H]1O)[C@H](O)[C@H](O)CCCCCCCCCCCCCC [RGI-7000]
Control (Homo sapiens [1]): 663% | Control (Mus musculus [2]): 200% | Control (Mus musculus [3]): 283% | Control (Homo sapiens [4]): 398% | Control (Homo sapiens [5]): 581% | Control (Homo sapiens [6]): 356% | Tumor growth inhibition ratio (max TGIR) (B16 [7]): 67.6% | Control (Mus musculus [8]): 251% | Control (Homo sapiens [9]): 590% | Control (B16 [10]): 53.8% | Control (Mus musculus [11]): 125% | Control (B16 [12]): 86.7% | Control (Homo sapiens [13]): 389%

Source: ChEMBL document CHEMBL1128398, “Structure-activity relationship of alpha-galactosylceramides against B16-bearing mice” (1995)
